# Results from ChEMBL document CHEMBL1153706, “Synthesis of 9-anilinoacridine triazines as new class of hybrid antimalarial agents” (Bioorg Med Chem Lett, 2009).
# Experiments:
# [1] = Selectivity index, ratio of IC50 for african green monkey (Cercopithecus aethiops) Vero cells to IC50 for chloroquine-sensitive Plasmodium falciparum 3D7; assay type: toxicity, cell-based; settings: read-out: Ratio IC50
# How it was run: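 Ratio of the Vero IC50 to the 3D7 IC50. Vero monkey kidney […] cells at 1 × 10⁴ cells/well exposed to varying compound concentrations for 72 h, MTT read-out, IC50 from non-linear regression. The 3D7 IC50 comes from a 72 h SYBR Green I fluorescence assay using twofold serial dilutions from 500 ng/ml.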
# [2] = test system: Plasmodium falciparum; assay: Antimalarial activity against chloroquine-sensitive Plasmodium falciparum 3D7 after 72 hrs; assay type: functional, organism-based; settings: 3D7, 72 h
# How it was run: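 P. falciparum 3D7 cultured with 0.5% parasitaemia in a 2.5% cell suspension. Compounds are made up as 5 mg/ml DMSO stocks. Twofold serial dilutions (seven concentrations) start at 500 ng/ml, or 25 ng/ml for chloroquine, in duplicate wells. Incubated 72 h, then lysis buffer with SYBR Green I, 1 h at room temperature, fluorescence read. IC50 from non-linear regression dose–response curves.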
# [3] = test system: Plasmodium yoelii; assay: Antimalarial activity against chloroquine-resistant Plasmodium yoelii N67 infected in Swiss mice (Mus musculus) assessed as suppression of parasitaemia at 100 mg/kg, peroral for 4 days; assay type: functional; settings: N67, 96 h, route oral
# How it was run: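 Swiss mice (22 2 g), groups of five, inoculated with 1 × 10⁶ parasitized RBC on day 0; dosed once daily days 0–3, orally, 0.1 ml aqueous suspension with a few drops of Tween 80. Parasitaemia read from thin blood smears between days 4 and 6; group mean used for percent suppression versus untreated controls; CQ-treated mice as reference.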
IC50 [2] [nM],Structure (SMILES),selectivity ratio [1],inhibition in vivo at 100 mg/kg [3] [%]
19.2,CCN1CCN(c2nc(Nc3ccccc3)nc(Nc3ccc(Nc4c5ccc(Cl)cc5nc5ccc(OC)cc45)cc3)n2)CC1,164,
21.8,CCN(CC)CCNc1nc(Nc2ccccc2)nc(Nc2ccc(Nc3c4ccc(Cl)cc4nc4ccc(OC)cc34)cc2)n1,137,
289,CCCCNc1nc(Nc2ccccc2)nc(Nc2ccc(Nc3c4ccc(Cl)cc4nc4ccc(OC)cc34)cc2)n1,138,
45.1,COc1ccc2nc3cc(Cl)ccc3c(Nc3ccc(Nc4nc(NCCCN5CCOCC5)nc(Nc5ccc(F)cc5)n4)cc3)c2c1,1560,
119,COc1ccc2nc3cc(Cl)ccc3c(Nc3ccc(Nc4nc(N)nc(Nc5ccc(F)cc5)n4)cc3)c2c1,37.1,
49.4,COc1ccc2nc3cc(Cl)ccc3c(Nc3ccc(Nc4nc(Nc5ccc(F)cc5)nc(N5CCN(C)CC5)n4)cc3)c2c1,210,
4.27,COc1ccc2nc3cc(Cl)ccc3c(Nc3ccc(Nc4nc(NN)nc(Nc5ccccc5)n4)cc3)c2c1,31.4,
22.1,COc1ccc2nc3cc(Cl)ccc3c(Nc3ccc(Nc4nc(Nc5ccccc5)nc(N5CCN(C)CC5)n4)cc3)c2c1,146,
68.4,COc1ccc2nc3cc(Cl)ccc3c(Nc3ccc(Nc4nc(N)nc(Nc5ccccc5)n4)cc3)c2c1,448,
17.5,COc1ccc2nc3cc(Cl)ccc3c(Nc3ccc(Nc4nc(Nc5ccccc5)nc(NC5CCCC5)n4)cc3)c2c1,5010,
15.1,COc1ccc2nc3cc(Cl)ccc3c(Nc3ccc(Nc4nc(NCCCN5CCOCC5)nc(Nc5ccccc5)n4)cc3)c2c1,61.4,
65.6,CCN1CCN(c2nc(Nc3ccc(F)cc3)nc(Nc3ccc(Nc4c5ccc(Cl)cc5nc5ccc(OC)cc45)cc3)n2)CC1,193,
,CCN(CC)CCCC(C)Nc1ccnc2cc(Cl)ccc12 (stereo unspecified) [CHLOROQUINE],,99.9
40.1,COc1ccc2nc3cc(Cl)ccc3c(Nc3ccc(Nc4nc(NCCN(C)C)nc(Nc5ccc(F)cc5)n4)cc3)c2c1,28.1,
365,COc1ccc2nc3cc(Cl)ccc3c(Nc3ccc(Nc4nc(NCCCO)nc(Nc5ccccc5)n4)cc3)c2c1,17.4,
35.2,COc1ccc2nc3cc(Cl)ccc3c(Nc3ccc(Nc4nc(NCCCN(C)C)nc(Nc5ccc(F)cc5)n4)cc3)c2c1,99.8,
116,CNc1nc(Nc2ccc(F)cc2)nc(Nc2ccc(Nc3c4ccc(Cl)cc4nc4ccc(OC)cc34)cc2)n1,336,

Structure (SMILES),IC50 [2] [nM],selectivity ratio [1],inhibition in vivo at 100 mg/kg [3] [%]
COc1ccc2nc3cc(Cl)ccc3c(Nc3ccc(Nc4nc(NCCN(C)C)nc(Nc5ccccc5)n4)cc3)c2c1,7.95,160,49
CCN(CC)CCNc1nc(Nc2ccc(F)cc2)nc(Nc2ccc(Nc3c4ccc(Cl)cc4nc4ccc(OC)cc34)cc2)n1,27.9,155,95.4
COc1ccc2nc3cc(Cl)ccc3c(Nc3ccc(Nc4nc(NCCCN(C)C)nc(Nc5ccccc5)n4)cc3)c2c1,4.21,295,95.7
COc1ccc2nc3cc(Cl)ccc3c(Nc3ccc(Nc4nc(NCCO)nc(Nc5ccccc5)n4)cc3)c2c1,9.46,755,58.5
COc1ccc2nc3cc(Cl)ccc3c(Nc3ccc(Nc4nc(NCCN5CCOCC5)nc(Nc5ccccc5)n4)cc3)c2c1,6.97,2900,96.6
COc1ccc2nc3cc(Cl)ccc3c(Nc3ccc(Nc4nc(NCCN5CCOCC5)nc(Nc5ccc(F)cc5)n4)cc3)c2c1,20.1,3090,98.7
